Screens (PubChem BioAssay)
Compounds with a hit are over-represented: about 3.6% of the library has one in this group of screens.
MITF act: increases MITF-driven TRPM1 promoter luciferase signal. SK-MEL-5 TRPM1-promoter luciferase, 24 h; % of positive control, neutral wells = 0. activation, % at 12.5 µM. hit rate 0.75% among 300,000. AID 588334;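 active = mean activation of at least 80% with every replicate also reaching 80%; inconclusive = mean reaches 80% but some replicate falls short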
SR-BI uptake up: activators of SR-BI mediated HDL lipid uptake; activation, % at 12.5 µM; hit rate 0.096% among 320,000; AID 504775; CHO ldlA[mSR-BI] cells, DiI-HDL uptake fluorescence, 3 h; 100 = double the neutral-control signal;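 active = mean replicate activation of at least 60% and every replicate at or above 60%; inconclusive = mean or all-replicate condition met, but not both; inactive = mean below 60% and not all replicates reaching 60%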
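System: CHO ldlA[mSR-BI] cells / Medium: HEPES-buffered (25 mM, pH 7.4) F12 plus 0.5% BSA / Probe or stimulus: labelled HDL, 10 µg/mL / Doses: single compound concentration, delivered by pin transfer / Schedule: 3 h, 37 °C / Measured by: DiI fluorescence, bottom read / Measure: cell-associated DiI fluorescence as measure of HDL uptake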
SR-BI DiI inh: mouse SR-BI HDL lipid transfer inhibition. Q61009. ldlA[mSR-BI] CHO cells, DiI-HDL uptake fluorescence, 3 h. inhibition, % at 12.5 µM. hit rate 0.96% among 320,000;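 active = mean replicate inhibition of at least 70% and a set share of replicates each scoring 70 or more; inconclusive = meets just one of the two criteria; inactive = fails both criteria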
Target sequence (Q61009 whole entry, looked up): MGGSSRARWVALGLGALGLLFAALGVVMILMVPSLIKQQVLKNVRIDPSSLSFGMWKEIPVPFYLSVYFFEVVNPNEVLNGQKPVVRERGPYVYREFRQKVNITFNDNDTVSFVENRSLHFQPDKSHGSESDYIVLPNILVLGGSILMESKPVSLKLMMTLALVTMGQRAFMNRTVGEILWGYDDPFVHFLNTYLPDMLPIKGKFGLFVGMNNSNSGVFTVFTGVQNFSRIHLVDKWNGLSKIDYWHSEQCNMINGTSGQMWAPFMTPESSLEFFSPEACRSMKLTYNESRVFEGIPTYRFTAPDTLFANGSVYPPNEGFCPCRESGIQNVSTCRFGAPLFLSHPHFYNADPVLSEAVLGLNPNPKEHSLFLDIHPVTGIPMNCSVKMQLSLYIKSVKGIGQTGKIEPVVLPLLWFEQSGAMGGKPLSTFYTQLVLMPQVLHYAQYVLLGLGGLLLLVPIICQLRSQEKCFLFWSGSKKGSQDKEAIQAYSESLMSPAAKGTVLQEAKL
Wnt act: activates Wnt/beta-catenin signaling in a reporter cell assay; hit rate 1.2% among 300,000; activator, plate reader; AID 743398; activation, % at 9.35 µM; in the data active = activation above about 30%, passing the limit was not always enough; inconclusive = no clear call, values can overlap the other calls
HSF1 activator: increases HSF-1 driven luciferase reporter signal; NIH3T3-HGL HSF-1 luciferase reporter, MG132, 8 h; 100% = twice DMSO control signal; activation, % at 9 µM; hit rate 1.7% among 300,000;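 active = mean replicate activation of at least 50% with a set share of replicates each reaching 50%; inconclusive = only one of those two conditions met; inactive = mean below 50% and too few replicates reaching it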
Large screens that a line does not name were inactive.

COc1cc(C(=O)OCCN2CCOCC2)cc(OC)c1OC	none
COc1ccc(NC(=O)c2ccccc2NC(=O)C2CCCCC2C(=O)O)cc1 (configuration not stated)	Wnt act 38 (no result: MITF act, HSF1 activator)
O=C(N/N=C/C(Cl)=C/c1ccccc1)c1ccccc1F	HSF1 activator 76
COC(=O)CC(=O)CC(NS(=O)(=O)c1ccc(C)cc1)c1ccccc1 (configuration not stated)	none (no result: MITF act, SR-BI uptake up, SR-BI DiI inh, HSF1 activator)
CCCNC(=O)C1(C)CCCN(Cc2cccc(Oc3ccccc3)c2)C1 (configuration not stated)	none (no result: MITF act, SR-BI uptake up, SR-BI DiI inh, HSF1 activator)
CC(C)(C)c1cc(NCCCn2ccnc2)n2ncc(-c3ccccc3)c2n1	Wnt act 53 (no result: MITF act)
Cc1cc(-c2nc(-c3ccc(C(C)(C)C)cc3)no2)no1	MITF act 100
O=C1OC[C@H]2CCCN2C(=O)[C@@H](CC(=O)N(CCO)Cc2ccccc2)C/C=C\C[C@@H]1Cc1ccc(F)cc1	none (no result: HSF1 activator)
CCOC(=O)c1sc(NC(=O)c2cccc(S(=O)(=O)N3CCc4ccccc43)c2)c(C#N)c1C	SR-BI DiI inh 75.5
COc1ccc([N+](=O)[O-])cc1N/C(=N/S(=O)(=O)c1ccccc1)c1ccccc1	SR-BI DiI inh 73
CCOC(=O)/C(=N/Nc1ccccc1)c1csc(Nc2ccccc2)n1	SR-BI DiI inh 95.1
O=C(CCn1nc(-c2ccc(Cl)cc2)ccc1=O)NCCCN1CCCCCC1	SR-BI DiI inh 73.4 (no result: Wnt act)
C[C@@H]1CN([C@H](C)CO)C(=O)c2cc(NC(=O)Nc3ccccc3)ccc2O[C@@H](C)CCCCO[C@H]1CN(C)S(C)(=O)=O	none (no result: MITF act, SR-BI uptake up, SR-BI DiI inh, HSF1 activator)
CCCOc1ccc(-c2c(C(=O)N/N=C/c3ccccc3)nnn2-c2nonc2N)cc1	SR-BI DiI inh 77 (no result: MITF act)
CCOc1ccccc1NC(=O)c1cc(-c2ccccn2)nc2ccccc12	SR-BI DiI inh 75 (no result: HSF1 activator)
COCc1cc(C)nc(SCC(=O)Nc2ccccc2N2CCOCC2)c1C#N	HSF1 activator 65
COc1ccc(NC(=S)c2ccccc2)cc1	MITF act 83
CN(C)c1ccc(/C=N/NC(=S)NCc2ccccc2)cc1	HSF1 activator 55 (no result: MITF act)
Cc1ccc(/C=C/C(=O)Nc2ccccc2C(N)=O)cc1	HSF1 activator 59.1 (no result: Wnt act)
CC(C)C[C@H]1CN(CCCC[C@H]2CNC(=O)C(=O)N2CC2CCCCC2)C(=O)C(=O)N1CC1CCCCC1	none (no result: MITF act, SR-BI uptake up, SR-BI DiI inh, HSF1 activator)
COc1ccc(N/C(C)=C/C(=O)c2ccccc2)cc1	MITF act 120.2
Oc1ccc(/C=N/Nc2nccnc2Cl)c(O)c1	none (no result: MITF act)
O=C(Cc1ccccn1)c1ccc(Cl)cc1	MITF act 104
O=Cc1ccc(OCc2cn(CC(=O)c3ccc(O)cc3)nn2)cc1	none (no result: HSF1 activator)
CCCC(=O)N1CCC1(C)C(=O)Nc1ccc2c(c1)CCN2C(C)=O (configuration not stated)	none (no result: MITF act, SR-BI uptake up, SR-BI DiI inh, HSF1 activator)
Nc1ccn([C@@H]2O[C@H](C(=O)N3CCN(CCO)CC3)[C@@H](O)[C@H]2O)c(=O)n1	none (no result: MITF act, SR-BI uptake up, SR-BI DiI inh, HSF1 activator)
Nc1ccccc1-c1nnc(-c2ccc(-c3ccccc3)cc2)o1	MITF act 91 (no result: Wnt act)
Cc1cc(C)cc(C(=O)NC(=S)Nc2ccc(-c3cc4ccccc4oc3=O)cc2)c1	none
Cc1ccc(-c2cc(C(=O)Nc3cc(C)ccc3O)no2)cc1	none (no result: MITF act)
O=C(CCNC(=O)c1ccc(Br)cc1)NC1CCCCCC1	none (no result: HSF1 activator)
Nc1c(-c2cccc(Cl)c2)cnn1-c1ccccc1	none (no result: SR-BI uptake up, SR-BI DiI inh)
CC1CC(C)CN(C(=O)Nc2ccccc2F)C1 (configuration not stated)	none (no result: SR-BI uptake up, SR-BI DiI inh)
O=C(c1cc(-c2cccc(O)c2)on1)N1CCCC1	none
Cc1ccc(OCc2cc(C(=O)NCC(C)(C)N3CCOCC3)no2)cc1C	MITF act 121, Wnt act 47 (no result: SR-BI uptake up)
COc1ccc(NC(=O)c2cc3c(s2)CCC3)cc1S(=O)(=O)N1CCOCC1	SR-BI DiI inh 70 (no result: MITF act)
COc1ccc([N+](=O)[O-])cc1NC(=O)Nc1ccc(OC)c(OC)c1	SR-BI DiI inh 76
Nc1ccc(NC(=O)NC2CCCCC2)cc1	none
Cc1ccc(C(O)c2ncc(-c3ccccc3Cl)[nH]2)cc1 (configuration not stated)	none (no result: MITF act, SR-BI uptake up, SR-BI DiI inh, HSF1 activator)
CC(CNC(=O)[C@H]1O[C@@H](n2cnc3c(=O)[nH]c(N)nc32)[C@H](O)[C@@H]1O)c1ccccc1 (some centres not stated)	none (no result: MITF act, SR-BI uptake up, SR-BI DiI inh, HSF1 activator)
CCn1c(=O)[nH]c2cc(C(=O)Nc3cc(C)cc(C)c3)ccc2c1=O	SR-BI DiI inh 72.4
C=C(C)COC(=O)C1CC2OC2CC1C(=O)OCC(=C)C (configuration not stated)	none (no result: HSF1 activator)
CC(C)Cn1c(/C=C/c2ccccc2)nc2ccccc21	HSF1 activator 88.6
COc1cc(Cl)ccc1OCc1cc(C(=O)N2CCCC(OC)C2)no1 (configuration not stated)	Wnt act 45
CCOC(=O)C1=NN(C(=O)c2ccc(OC)cc2)C(O)(c2ccc(Cl)cc2)C1 (configuration not stated)	HSF1 activator 80
CCCCC(CCC(=O)O)(C(=O)OCC)c1csc(Nc2ccccc2)n1 (configuration not stated)	none (no result: Wnt act)
Cc1ccc(C)c(OCc2cc(C(=O)N3CC[C@@H]4CCCC[C@H]4C3)no2)c1	none
Cc1ccc(NC(=S)NC(=O)C2CCCC2)c(Br)c1	MITF act 97, Wnt act 53 (no result: HSF1 activator)
Cc1ccc(NC(=O)c2ncn(CCCNCC3CCCO3)n2)cc1C (configuration not stated)	none (no result: HSF1 activator)
Cn1cccc1C(=O)NC(=O)COC(=O)c1cc(S(=O)(=O)N2CCCCC2)ccc1Cl	SR-BI DiI inh 81
COc1ccc(-c2cc(C(=O)NC(C)C)no2)cc1	MITF act 105 (no result: Wnt act)
CCC(=O)N(C)C[C@H]1Oc2cc(-c3ccccc3F)ccc2S(=O)(=O)N([C@H](C)CO)C[C@H]1C	none (no result: MITF act, SR-BI uptake up, SR-BI DiI inh, HSF1 activator)
CC(C)c1nnc(NC(=O)CCS(=O)(=O)c2nc(-c3cccs3)cc(C(F)(F)F)n2)s1	HSF1 activator 195 (no result: MITF act, Wnt act)
O=C(CCCc1ccccc1)Nc1ccc2c(c1)OCCO2	HSF1 activator 74.8
COc1ccccc1-c1ccc2c(c1)C(C)(Cc1cccc(C#N)c1)C(=O)N2 (configuration not stated)	none (no result: MITF act, SR-BI uptake up, SR-BI DiI inh, HSF1 activator)
O=C(Nc1cc2c3c(c1)CC(=O)N3CCC2)c1ccc(Cl)cc1	SR-BI DiI inh 78.7
COCC1CCN(C(=O)c2cc(COc3ccc(F)cc3F)on2)C1 (configuration not stated)	none
COCCN1C[C@@H](CO)O[C@@H](n2cnc3c(N4CCCC4)ncnc32)C1	none (no result: MITF act, SR-BI uptake up, SR-BI DiI inh, HSF1 activator)
O=C(Nc1nc2ccc(F)cc2s1)c1cccc(S(=O)(=O)N2CCc3ccccc32)c1	SR-BI DiI inh 74.3
O=C(NC1CCCC1)c1cc(-c2ccc(Cl)cc2Cl)on1	MITF act 97.4
CC1CCc2nc3sc4c(c3c(N)c2C1)CCCC4 (configuration not stated)	Wnt act 44.9
O=C(N/N=C/c1ccncc1)c1cccc(NC(=O)c2ccc(Cl)cc2)c1	none
Cn1cc(Br)c(C(=O)N/N=C/c2cc3c(cc2Cl)OCO3)n1	MITF act 89
O=C1c2ccccc2/C(=C\c2ccc(O[C@@H]3CCCCO3)cc2)N1c1ccccc1	none (no result: MITF act, SR-BI uptake up, SR-BI DiI inh, HSF1 activator)
